Laboratory results as given in ChEMBL document CHEMBL4396873, “Discovery of Potent, Selective, and Short-Acting Peptidic V2 Receptor Agonists” (J Med Chem, 2019).
Active and inactive are the calls of the source. No cut-off for these calls is given here. Bridge positions count the residues as written; N and C are the ends. Square brackets hold non-standard residues; d marks the D form. Peptide text beside a SMILES is read from it. Mpa = O=C(O)CCS

What was measured:
[1] = Clearance in Sprague-Dawley rat at 0.1 mg/kg, iv administered as cassette dose by LC-MS/MS analysis; type: ADME, organism-based; settings: in vivo
[2] = Protein binding in rat plasma at 200 to 1000 ng/ml measured after 15 mins by UC-LC/MS/MS analysis; type: ADME, cell-free; settings: read-out: PPB (converted)
In short: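 Peptide spiked into rat plasma to final 200-1000 ng/mL, incubated 15 min at 37 °C, ultracentrifuged at 773,000 xg for 30 min at 37 °C; middle-layer sample quantified by LC/MS/MS; binding (%) = (Ci − Cm)/Ci × 100; quadruplicate.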

[3] = target: Vasopressin V1a receptor (Homo sapiens, UniProt P37288); assay: Agonist activity at recombinant human V1a receptor expressed in HEK293 cells up to 1000 nM measured after 5 hrs by luciferase reporter gene assay; type: cell-based; settings: hek293, 5 h
[4] = target: Vasopressin V2 receptor (Homo sapiens, UniProt P30518); assay: Agonist activity at recombinant human V2 receptor expressed in HEK293 cells measured after 5 hrs by cAMP response element driven luciferase reporter gene assay; type: functional, cell-based
[5] = Non-renal clearance in nephrectomized Sprague-Dawley rat at 0.1 mg/kg, iv administered as cassette dose by LC-MS/MS analysis; type: ADME, organism-based; settings: in vivo
[6] = target: T1, Oxytocin receptor (Homo sapiens) (UniProt P30559); assay: Agonist activity at human OTR stably expressed in CHOK1 cells up to 10000 nM by NFAT-luciferase reporter gene assay; type: cell-based
T1 sequence (whole entry): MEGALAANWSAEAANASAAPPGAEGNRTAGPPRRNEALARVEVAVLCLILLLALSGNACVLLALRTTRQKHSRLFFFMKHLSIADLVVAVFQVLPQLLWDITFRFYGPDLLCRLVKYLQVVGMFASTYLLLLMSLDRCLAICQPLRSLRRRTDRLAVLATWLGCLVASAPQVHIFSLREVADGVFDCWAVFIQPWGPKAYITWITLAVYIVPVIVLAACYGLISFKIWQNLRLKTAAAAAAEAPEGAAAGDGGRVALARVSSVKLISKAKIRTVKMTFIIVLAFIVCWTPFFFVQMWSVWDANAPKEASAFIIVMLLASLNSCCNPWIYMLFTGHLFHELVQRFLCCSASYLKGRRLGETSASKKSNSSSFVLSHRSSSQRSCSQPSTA

Sequence of Vasopressin V2 receptor (P30518 whole entry): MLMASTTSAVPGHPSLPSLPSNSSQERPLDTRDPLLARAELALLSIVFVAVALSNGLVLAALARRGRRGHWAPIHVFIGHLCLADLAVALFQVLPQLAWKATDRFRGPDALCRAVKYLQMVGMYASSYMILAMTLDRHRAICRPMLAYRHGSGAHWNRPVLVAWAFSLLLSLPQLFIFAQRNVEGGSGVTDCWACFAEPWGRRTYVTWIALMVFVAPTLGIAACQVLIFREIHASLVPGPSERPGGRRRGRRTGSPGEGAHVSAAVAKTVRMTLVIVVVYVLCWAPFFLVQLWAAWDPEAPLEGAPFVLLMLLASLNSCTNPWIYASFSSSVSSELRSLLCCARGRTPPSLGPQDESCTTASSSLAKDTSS
Sequence of Vasopressin V1a receptor (P37288 whole entry): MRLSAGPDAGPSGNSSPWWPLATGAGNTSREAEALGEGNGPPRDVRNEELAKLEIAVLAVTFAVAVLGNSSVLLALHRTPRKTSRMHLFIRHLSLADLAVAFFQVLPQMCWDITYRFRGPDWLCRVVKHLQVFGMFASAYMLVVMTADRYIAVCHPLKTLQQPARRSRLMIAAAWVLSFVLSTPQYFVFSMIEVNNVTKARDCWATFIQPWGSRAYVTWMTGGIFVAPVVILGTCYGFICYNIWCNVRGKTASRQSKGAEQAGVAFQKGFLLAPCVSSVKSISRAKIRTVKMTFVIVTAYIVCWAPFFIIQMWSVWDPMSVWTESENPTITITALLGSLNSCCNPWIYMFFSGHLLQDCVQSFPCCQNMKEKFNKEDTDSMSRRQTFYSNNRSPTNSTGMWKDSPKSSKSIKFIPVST

| Compound | clearance [1] [mL/min/kg] | fraction unbound at […] [2] | Activity [3] | EC50 [4] [nM] | CL [5] [%] | Activity [6] |
| --- | --- | --- | --- | --- | --- | --- |
| CC(C)[C@@H]1NC(=O)[C@H](Cc2ccccc2)NC(=O)[C@H](Cc2ccc(O)cc2)NC(=O)CCSSC[C@@H](C(=O)N2CCC[C@H]2C(=O)N[C@H](CCCNC(=N)N)C(=O)NCC(N)=O)NC(=O)[C@H](CC(N)=O)NC1=O ([Mpa]YFVNCP[dR]G-NH2; disulfide 1-6) | 9.6 | 0.69 | Not Active | 0.05 | – | – |
| CC(C)[C@@H]1NC(=O)[C@H](Cc2cccs2)NC(=O)[C@H](Cc2ccc(Cl)cc2)NC(=O)CCCSC[C@@H](C(=O)N2CSC[C@H]2C(=O)N[C@H](CCCNC(=N)N)C(=O)NCCc2cccs2)NC(=O)[C@H](CC(N)=O)NC1=O | 34 | 0.07 | Not Active | 0.17 | 100 | inactive |
| CCNC(=O)[C@@H](CCCNC(=N)N)NC(=O)[C@@H]1CCCN1C(=O)[C@@H]1CCSCCC(=O)N[C@@H](Cc2ccc(Cl)cc2)C(=O)N[C@@H](Cc2cccs2)C(=O)N[C@@H](C(C)C)C(=O)N[C@@H](CC(N)=O)C(=O)N1 | 5.3 | 0.1 | Not Active | 0.19 | 67 | inactive |
| CNC(=O)[C@@H](CCCNC(=N)N)NC(=O)[C@@H]1CCCN1C(=O)[C@@H]1CSCCCC(=O)N[C@@H](Cc2ccc(Cl)cc2)C(=O)N[C@@H](Cc2cccs2)C(=O)N[C@@H](C(C)C)C(=O)N[C@@H](CC(N)=O)C(=O)N1 | 9.1 | 0.18 | Not Active | 0.27 | – | inactive |
| CC(C)CNC(=O)[C@@H](CCCNC(=N)N)NC(=O)[C@@H]1C[C@@H](O)CN1C(=O)[C@@H]1CCSCCC(=O)N[C@@H](Cc2ccc(Cl)cc2)C(=O)N[C@@H](Cc2cccs2)C(=O)N[C@@H](C(C)C)C(=O)N[C@@H](CC(N)=O)C(=O)N1 | 5.9 | 0.08 | Not Active | 0.2 | – | inactive |
| CCNC(=O)[C@@H](CCCNC(=N)N)NC(=O)[C@@H]1C[C@@H](O)CN1C(=O)[C@@H]1CSCCCC(=O)N[C@@H](Cc2ccc(Cl)cc2)C(=O)N[C@@H](Cc2ccccc2)C(=O)N[C@@H](C(C)C)C(=O)N[C@@H](CC(N)=O)C(=O)N1 | 3.3 | 0.09 | Not Active | 0.29 | – | inactive |
| CCNC(=O)[C@@H](CCCNC(=N)N)NC(=O)[C@@H]1CSCN1C(=O)[C@@H]1CCSCCC(=O)N[C@@H](Cc2ccc(Cl)cc2)C(=O)N[C@@H](Cc2cccs2)C(=O)N[C@@H](C(C)C)C(=O)N[C@@H](CC(N)=O)C(=O)N1 | 11 | 0.08 | Not Active | 0.11 | – | inactive |
| CC(C)[C@@H]1NC(=O)[C@H](Cc2cccs2)NC(=O)[C@H](Cc2ccc(O)cc2)NC(=O)CCCSC[C@@H](C(=O)N2CCC[C@H]2C(=O)N[C@H](CCCNC(=N)N)C(=O)NCc2ccccc2)NC(=O)[C@H](CC(N)=O)NC1=O | 14 | 0.55 | Not Active | 0.26 | 71 | inactive |
| CC(C)NC(=O)[C@@H](CCCNC(=N)N)NC(=O)[C@@H]1CCCN1C(=O)[C@@H]1CSCCCC(=O)N[C@@H](Cc2ccc(Cl)cc2)C(=O)N[C@@H](Cc2cccs2)C(=O)N[C@@H](C(C)C)C(=O)N[C@@H](CC(N)=O)C(=O)N1 | 15 | 0.15 | Not Active | 0.45 | 58 | inactive |
| CCNC(=O)[C@@H](CCCNC(=N)N)NC(=O)[C@@H]1CCCN1C(=O)[C@@H]1CSCCCC(=O)N[C@@H](Cc2ccc(Cl)cc2)C(=O)N[C@@H](Cc2cccs2)C(=O)N[C@@H](C(C)C)C(=O)N[C@@H](CC(N)=O)C(=O)N1 | 10 | 0.16 | Not Active | – | 49 | inactive |
